Test results from ChEMBL document CHEMBL1833877, “Antinociceptive properties of bergenin” (J Nat Prod, 2011).

Legend:
Conditions in all cases: in vivo
[1] = test system: Mus musculus; assay: Toxicity in mouse assessed as renal function measuring serum urea level at 50 mg/kg, ip for seven consecutive days relative to control; assay type: organism-based; parameters: dose 50 mg/kg, route intraperitoneal
How it was run: (§1)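 Once-daily ip dosing for seven consecutive days in male mice (22–28 g), with vehicle (2% DMSO in saline) as control. At the end of treatment, blood taken from the retro-orbital plexus under light anesthesia. Serum obtained without anticoagulant by centrifugation at 2500 rpm for 15 min, then assayed biochemically for urea and creatinine. Means ± SEM, 6–9 animals per group.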

[2] = test system: Mus musculus; assay: Toxicity in mouse assessed as renal function measuring serum creatinine level at 50 mg/kg, ip for seven consecutive days relative to control; assay type: organism-based; parameters: dose 50 mg/kg, route intraperitoneal; how it was run: as §1
[3] = test system: Mus musculus; assay: Toxicity in mouse assessed as liver function measuring serum ALT level at 50 mg/kg, ip for seven consecutive days relative to control; assay type: organism-based; parameters: dose 50 mg/kg, route intraperitoneal
How it was run: (§2)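 Mice were weighed and dosed ip once daily for 7 consecutive days, vehicle controls alongside, and monitored for toxic signs and general appearance. At the end, retro-orbital blood was taken under light anesthesia for leukocyte counts. Serum, from blood centrifuged at 2500 rpm for 15 min without anticoagulant, was used for ALT and AST.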

[4] = test system: Mus musculus; assay: Toxicity in mouse assessed as liver function measuring serum AST level at 50 mg/kg, ip for seven consecutive days relative to control; assay type: organism-based; parameters: dose 50 mg/kg, route intraperitoneal; how it was run: as §2
[5] = test system: Mus musculus; assay: Toxicity in mouse assessed as leukogram at 50 mg/kg, ip for seven consecutive days relative to control; assay type: organism-based; parameters: dose 50 mg/kg, route intraperitoneal; how it was run: as §2
[6] = test system: Mus musculus; assay: Toxicity in mouse assessed as gastric inflammation at 50 mg/kg, ip for seven consecutive days relative to control; assay type: organism-based, Stomach; parameters: dose 50 mg/kg, route intraperitoneal
How it was run: (§3)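 After 7 daily ip doses, stomachs were cryosectioned at 3 μm and stained with H&E. Sections were scored blind 0–4 for inflammatory infiltrate, edema, epithelial loss and necrosis. Ten fields (40×) were read per section, means ± SEM.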

[7] = test system: Mus musculus; assay: Toxicity in mouse assessed as gastric ulcer at 50 mg/kg, ip for seven consecutive days relative to control; assay type: organism-based, Stomach; parameters: dose 50 mg/kg, route intraperitoneal; how it was run: as §3
[8] = test system: Mus musculus; assay: Toxicity in mouse assessed as inflammatory cell infiltrate in gastric mucosa at 50 mg/kg, ip for seven consecutive days relative to control; assay type: organism-based; parameters: dose 50 mg/kg, route intraperitoneal; how it was run: as §3
[9] = test system: Mus musculus; assay: Toxicity in mouse assessed as edema in gastric mucosa at 50 mg/kg, ip for seven consecutive days relative to control; assay type: organism-based; parameters: dose 50 mg/kg, route intraperitoneal; how it was run: as §3
[10] = test system: Mus musculus; assay: Toxicity in mouse assessed as necrosis in gastric mucosa at 50 mg/kg, ip for seven consecutive days relative to control; assay type: organism-based; parameters: dose 50 mg/kg, route intraperitoneal; how it was run: as §3
[11] = test system: Mus musculus; assay: Toxicity in mouse assessed as reduction in corporal mass at 100 mg/kg, ip for seven consecutive days relative to control; assay type: organism-based; parameters: dose 100 mg/kg, route intraperitoneal; how it was run: as §2
[12] = test system: Mus musculus; assay: Toxicity in mouse assessed as change in general appearance at 100 mg/kg, ip for seven consecutive days relative to control; assay type: organism-based; parameters: dose 100 mg/kg, route intraperitoneal; how it was run: as §2
[13] = test system: Mus musculus; assay: Toxicity in mouse assessed as renal function measuring serum urea level at 100 mg/kg, ip for seven consecutive days relative to control; assay type: organism-based; parameters: dose 100 mg/kg, route intraperitoneal; how it was run: as §1
[14] = test system: Mus musculus; assay: Toxicity in mouse assessed as renal function measuring serum creatinine level at 100 mg/kg, ip for seven consecutive days relative to control; assay type: organism-based; parameters: dose 100 mg/kg, route intraperitoneal; how it was run: as §1
[15] = test system: Mus musculus; assay: Toxicity in mouse assessed as liver function measuring serum ALT level at 100 mg/kg, ip for seven consecutive days relative to control; assay type: organism-based; parameters: dose 100 mg/kg, route intraperitoneal; how it was run: as §2
[16] = test system: Mus musculus; assay: Toxicity in mouse assessed as liver function measuring serum AST level at 100 mg/kg, ip for seven consecutive days relative to control; assay type: organism-based; parameters: dose 100 mg/kg, route intraperitoneal; how it was run: as §2
[17] = test system: Mus musculus; assay: Toxicity in mouse assessed as leukogram at 100 mg/kg, ip for seven consecutive days relative to control; assay type: organism-based; parameters: dose 100 mg/kg, route intraperitoneal; how it was run: as §2
[18] = test system: Mus musculus; assay: Toxicity in mouse assessed as gastric inflammation at 100 mg/kg, ip for seven consecutive days relative to control; assay type: organism-based, Stomach; parameters: dose 100 mg/kg, route intraperitoneal; how it was run: as §3
[19] = test system: Mus musculus; assay: Toxicity in mouse assessed as gastric ulcer at 100 mg/kg, ip for seven consecutive days relative to control; assay type: organism-based, Stomach; parameters: dose 100 mg/kg, route intraperitoneal; how it was run: as §3
[20] = test system: Mus musculus; assay: Toxicity in mouse assessed as inflammatory cell infiltrate in gastric mucosa at 100 mg/kg, ip for seven consecutive days relative to control; assay type: organism-based; parameters: dose 100 mg/kg, route intraperitoneal; how it was run: as §3
[21] = test system: Mus musculus; assay: Toxicity in mouse assessed as edema in gastric mucosa at 100 mg/kg, ip for seven consecutive days relative to control; assay type: organism-based; parameters: dose 100 mg/kg, route intraperitoneal; how it was run: as §3
[22] = test system: Mus musculus; assay: Toxicity in mouse assessed as necrosis in gastric mucosa at 100 mg/kg, ip for seven consecutive days relative to control; assay type: organism-based; parameters: dose 100 mg/kg, route intraperitoneal; how it was run: as §3
[23] = test system: Mus musculus; assay: Neurotoxicity in mouse assessed as effect on motor coordination at 100 mg/kg, ip after 40 mins by Rotarod test

Measured: Activity

COc1c(O)cc2c(c1O)[C@@H]1O[C@H](CO)[C@@H](O)[C@H](O)[C@H]1OC2=O [BERGENIN]
Non-toxic: [1] | [2] | [3] | [4] | [5] | [6] | [7] | [8] | [9] | [10] | [11] | [12] | [13] | [14] | [15] | [16] | [17] | [18] | [19] | [20] | [21] | [22] | [23]
